The source made the active and inactive calls. The calls are words filed in the database; no cut-off is given here.
Experiments:
[1] = Vasodilative activity in isolated Sprague-Dawley rat mesenteric arterial ring assessed as reduction in KCl-induced contraction by wire myograph method relative to control; assay type: functional; conditions: Mesenteric artery
How it was run: (§1)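 Isolated rat mesenteric arterial rings were precontracted with 60 mM KCl MOPS solution and then exposed to the compound. Relaxation was expressed as pEC50 and Emax (%), given as mean ± deviation. DMSO served as vehicle control and nitrendipine as reference.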

[2] = Vasodilative activity in isolated Sprague-Dawley rat mesenteric arterial ring assessed as reduction in KCl-induced contraction by wire myograph method; assay type: functional; conditions: Mesenteric artery; how it was run: as §1
[3] = tested on: Rattus norvegicus; experiment: Antihypertensive activity in spontaneously hypertensive rat assessed as reduction in diastolic blood pressure at 4 mg/kg, po measured after 2 hrs; assay type: functional, Artery
How it was run: (§2)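 Time course in spontaneously hypertensive rats given 4.0 mg/kg orally in NMP/PEG400/H2O 1:7:2 vehicle (5 ml/kg). A vehicle-only group was included. DBP and SBP were followed at successive times after dosing, and the reduction from the pre-dose blood pressure was reported.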

[4] = tested on: Rattus norvegicus; experiment: Antihypertensive activity in orally dosed spontaneously hypertensive rat assessed as reduction in diastolic blood pressure; assay type: functional, organism-based; conditions: Artery
How it was run: (§3)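 Oral dosing in spontaneously hypertensive rats, n = 8 per group. Vehicle was NMP/PEG400/H2O 1:7:2 at 5 ml/kg, and vehicle alone served as control. DBP and SBP (mmHg) were recorded before dosing (0 h) and 1 h after. The reported value is the reduction from the 0 h reading. Doses tested ranged from 0.5 to 8.0 mg/kg, with nitrendipine 2.0 mg/kg as positive drug.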

[5] = tested on: Rattus norvegicus; experiment: Antihypertensive activity in spontaneously hypertensive rat assessed as reduction in systolic blood pressure at 4 mg/kg, po measured after 1 hr; assay type: functional, Artery; how it was run: as §3
[6] = tested on: Rattus norvegicus; experiment: Antihypertensive activity in spontaneously hypertensive rat assessed as reduction in diastolic blood pressure at 8 mg/kg, po measured after 1 hr; assay type: functional, Artery; how it was run: as §3
[7] = tested on: Rattus norvegicus; experiment: Antihypertensive activity in spontaneously hypertensive rat assessed as reduction in systolic blood pressure at 4 mg/kg, po measured after 6 hrs; assay type: functional, Artery; how it was run: as §2
[8] = tested on: Rattus norvegicus; experiment: Antihypertensive activity in spontaneously hypertensive rat assessed as reduction in diastolic blood pressure at 4 mg/kg, po measured after 0.5 hrs; assay type: functional, Artery; how it was run: as §2
[9] = tested on: Rattus norvegicus; experiment: Antihypertensive activity in spontaneously hypertensive rat assessed as reduction in systolic blood pressure at 1 mg/kg, po measured after 1 hr; assay type: functional, Artery; how it was run: as §3
[10] = tested on: Rattus norvegicus; experiment: Antihypertensive activity in spontaneously hypertensive rat assessed as reduction in systolic blood pressure at 4 mg/kg, po measured after 8 hrs; assay type: functional, Artery; how it was run: as §2
[11] = tested on: Rattus norvegicus; experiment: Antihypertensive activity in spontaneously hypertensive rat assessed as reduction in systolic blood pressure at 8 mg/kg, po measured after 1 hr; assay type: functional, Artery; how it was run: as §3
[12] = tested on: Rattus norvegicus; experiment: Antihypertensive activity in spontaneously hypertensive rat assessed as reduction in diastolic blood pressure at 4 mg/kg, po measured after 8 hrs; assay type: functional, Artery; how it was run: as §2
[13] = tested on: Rattus norvegicus; experiment: Antihypertensive activity in spontaneously hypertensive rat assessed as reduction in systolic blood pressure at 4 mg/kg, po measured after 0.5 hrs; assay type: functional, Artery; how it was run: as §2
[14] = tested on: Rattus norvegicus; experiment: Antihypertensive activity in spontaneously hypertensive rat assessed as reduction in diastolic blood pressure at 0.5 mg/kg, po measured after 1 hr; assay type: functional, Artery; how it was run: as §3
[15] = tested on: Rattus norvegicus; experiment: Antihypertensive activity in spontaneously hypertensive rat assessed as reduction in diastolic blood pressure at 2 mg/kg, po measured after 1 hr; assay type: functional, Artery; how it was run: as §3
[16] = tested on: Rattus norvegicus; experiment: Antihypertensive activity in spontaneously hypertensive rat assessed as reduction in diastolic blood pressure at 1 mg/kg, po measured after 1 hr; assay type: functional, Artery; how it was run: as §3
[17] = tested on: Rattus norvegicus; experiment: Antihypertensive activity in spontaneously hypertensive rat assessed as reduction in diastolic blood pressure at 4 mg/kg, po measured after 1 hr; assay type: functional, Artery; how it was run: as §3
[18] = tested on: Rattus norvegicus; experiment: Antihypertensive activity in spontaneously hypertensive rat assessed as reduction in systolic blood pressure at 4 mg/kg, po measured after 2 hrs; assay type: functional, Artery; how it was run: as §2
[19] = tested on: Rattus norvegicus; experiment: Antihypertensive activity in spontaneously hypertensive rat assessed as reduction in systolic blood pressure at 4 mg/kg, po measured after 4 hrs; assay type: functional, Artery; how it was run: as §2
[20] = tested on: Rattus norvegicus; experiment: Antihypertensive activity in spontaneously hypertensive rat assessed as reduction in systolic blood pressure at 0.5 mg/kg, po measured after 1 hr; assay type: functional, Artery; how it was run: as §3
[21] = Vasodilative activity in isolated Sprague-Dawley rat mesenteric arterial ring assessed as reduction in phenylephrine-induced contraction at 1 to 10 uM pre-incubated for 30 mins before phenylephrine addition by wire myograph method; assay type: functional; conditions: Mesenteric artery
How it was run: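 Rat mesenteric artery segments were pretreated with compound at 10^-5 M or 10^-6 M for 30 min. Contraction induced by phenylephrine was then recorded.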

[22] = tested on: Rattus norvegicus; experiment: Antihypertensive activity in spontaneously hypertensive rat assessed as reduction in diastolic blood pressure at 4 mg/kg, po measured after 6 hrs; assay type: functional, Artery; how it was run: as §2
[23] = tested on: Rattus norvegicus; experiment: Antihypertensive activity in spontaneously hypertensive rat assessed as reduction in systolic blood pressure at 2 mg/kg, po measured after 1 hr; assay type: functional, Artery; how it was run: as §3
[24] = tested on: Rattus norvegicus; experiment: Antihypertensive activity in spontaneously hypertensive rat assessed as reduction in diastolic blood pressure at 4 mg/kg, po measured after 4 hrs; assay type: functional, Artery; how it was run: as §2
[25] = tested on: Rattus norvegicus; experiment: Antihypertensive activity in orally dosed spontaneously hypertensive rat assessed as reduction in systolic blood pressure; assay type: functional, organism-based; conditions: Artery; how it was run: as §3

## COc1cc2ncn(Cc3ccc(C#N)cc3)c(=O)c2cc1OC
[1]
  Emax: 85.6%
[2]
  EC50: 50.1 µM

## COc1cc2ncn(Cc3ccc(OCc4cccc(F)c4)c(OC)c3)c(=O)c2cc1OC
[1]
  Emax: 99.6%
[2]
  EC50: 1 µM

## O=c1c2ccc(Cl)cc2ncn1Cc1ccc(F)cc1
[1]
  Emax: 101%
[2]
  EC50: 63.1 µM

## COc1ccc(COc2ccc(Cn3cnc4cc(OC)c(OC)cc4c3=O)cc2OC)cc1OC
[1]
  Emax: 99.7%
[2]
  EC50: 3.16 µM

## COc1cc2ncn(Cc3ccc(OCc4ccc(F)cc4)c(OC)c3)c(=O)c2cc1OC
[3]
  Activity: 23 mmHg
[4]
  Activity: Dose-dependent effect
[5]
  Activity: 60 mmHg
[6]
  Activity: 43 mmHg
[7]
  Activity: 21 mmHg
[8]
  Activity: 20 mmHg
[9]
  Activity: 28 mmHg
[10]
  Activity: 2 mmHg
[11]
  Activity: 64 mmHg
[12]
  Activity: 0 mmHg
[13]
  Activity: 46 mmHg
[14]
  Activity: 9 mmHg
[15]
  Activity: 18 mmHg
[16]
  Activity: 15 mmHg
[1]
  Emax: 103%
[17]
  Activity: 34 mmHg
[2]
  EC50: 0.251 µM
[18]
  Activity: 42 mmHg
[19]
  Activity: 36 mmHg
[20]
  Activity: 12 mmHg
[21]
  Activity: Active
[22]
  Activity: 10 mmHg
[23]
  Activity: 41 mmHg
[24]
  Activity: 17 mmHg
[25]
  Activity: Dose-dependent effect

## O=c1c2cc(Br)ccc2ncn1Cc1ccc(F)cc1
[1]
  Emax: 96.4%
[2]
  EC50: 50.1 µM

## COc1cc2ncn(Cc3ccc4c(c3)OCO4)c(=O)c2cc1OC
[1]
  Emax: 98.6%
[2]
  EC50: 7.94 µM

## COc1cc2ncn(Cc3ccc(OCc4ccc(F)cc4)c(F)c3)c(=O)c2cc1OC
[1]
  Emax: 99.1%
[2]
  EC50: 7.94 µM

## COc1ccc(Cn2cnc3cc4c(cc3c2=O)OCO4)cc1
[1]
  Emax: 101%
[2]
  EC50: 20 µM

## COc1cc2ncn(Cc3ccc(OCc4cccnc4)c(OC)c3)c(=O)c2cc1OC
[1]
  Emax: 98.4%
[2]
  EC50: 0.631 µM

## COc1cc2ncn(Cc3ccccc3C)c(=O)c2cc1OC
[1]
  Emax: 97.3%
[2]
  EC50: 31.6 µM

## COc1ccc(Cn2cnc3cc(F)ccc3c2=O)cc1
[1]
  Emax: 87.7%
[2]
  EC50: 79.4 µM

## COc1cc2ncn(Cc3ccc(OCc4ccc(Cl)cc4Cl)c(OC)c3)c(=O)c2cc1OC
[1]
  Emax: 97.8%
[2]
  EC50: 12.6 µM

## COc1cc(Cn2cnc3cc(OC)c(OC)cc3c2=O)ccc1O
[1]
  Emax: 87.6%
[2]
  EC50: 31.6 µM

## COc1cc2ncn(Cc3ccc(OCc4ccncc4)c(OC)c3)c(=O)c2cc1OC
[1]
  Emax: 93.5%
[2]
  EC50: 20 µM

## COc1ccc(-n2cnc3cc(OC)c(OC)cc3c2=O)cc1
[1]
  Emax: 96.3%
[2]
  EC50: 63.1 µM

## COc1cc2ncn(Cc3ccc(OCc4ccccc4)c(OC)c3)c(=O)c2cc1OC
[5]
  Activity: 48 mmHg
[1]
  Emax: 103%
[17]
  Activity: 19 mmHg
[2]
  EC50: 0.398 µM
[21]
  Activity: Active

## COc1cc2ncn(Cc3ccccc3)c(=O)c2cc1OC
[1]
  Emax: 98.2%
[2]
  EC50: 39.8 µM

## O=c1c2ccc(F)cc2ncn1Cc1ccc(F)cc1
[1]
  Emax: 78.3%
[2]
  EC50: 100 µM

## COc1cc2ncn(Cc3ccc([N+](=O)[O-])cc3)c(=O)c2cc1OC
[1]
  Emax: 86.2%
[2]
  EC50: 63.1 µM

## COc1cc2ncn(Cc3ccc(F)cc3)c(=O)c2cc1OC
[1]
  Emax: 97.8%
[2]
  EC50: 25.1 µM

## COc1cc2ncn(Cc3ccc(OC)c(OCc4ccccc4)c3)c(=O)c2cc1OC
[1]
  Emax: 95%
[2]
  EC50: 31.6 µM

## COc1ccc(Cn2cnc3cc(Cl)ccc3c2=O)cc1
[1]
  Emax: 97%
[2]
  EC50: 50.1 µM

## COc1cc2ncn(Cc3ccc(OCc4ccc(F)cc4)c(Cl)c3)c(=O)c2cc1OC
[1]
  Emax: 98.9%
[2]
  EC50: 10 µM

## COc1cc2ncn(Cc3ccccc3Cl)c(=O)c2cc1OC
[1]
  Emax: 98.3%
[2]
  EC50: 39.8 µM

## CCOC(=O)C1=C(C)NC(C)=C(C(=O)OC)C1c1cccc([N+](=O)[O-])c1 (stereo unspecified) [NITRENDIPINE]
[15]
  Activity: 30 mmHg
[1]
  Emax: 104%
[2]
  EC50: 0.00398 µM
[23]
  Activity: 51 mmHg

## COc1ccc(Cn2cnc3cc(OC)c(OC)cc3c2=O)cc1
[1]
  Emax: 100%
[2]
  EC50: 25.1 µM

## COc1cc2ncn(Cc3cc(OC)c(OC)c(OC)c3)c(=O)c2cc1OC
[1]
  Emax: 104%
[2]
  EC50: 0.501 µM

## COc1cc2ncn(Cc3ccc(OCc4ccc(F)cc4)cc3)c(=O)c2cc1OC
[1]
  Emax: 50.3%
[2]
  EC50: 100 µM
